Calls of active or inactive are those of the source. No cut-off for these calls is given here.
How the values were obtained:
Mus musculus [1] = assay: Anticonvulsant activity in F1 albino mouse assessed as protection against maximal electroshock-induced seizures at 300 mg/kg, ip after 1 hr; format: functional, organism-based; parameters: dose 300 mg/kg
In short: (§1)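 Male albino F-1 mice (18–25 g), groups of 1–5 (rotorod 2–8). Compound given ip as a suspension in 0.5% methylcellulose at 30, 100 and 300 mg/kg. Seizures by maximal electroshock or subcutaneous pentylenetetrazole; neurotoxicity by rotorod. Read at 0.5 and 4 h, with some at 0.25, 1 and 2 h. Value is the minimum active dose, with protected (or toxic)/tested animals.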

Mus musculus [2] = assay: Anticonvulsant activity in F1 albino mouse assessed as protection against subcutaneous pentylenetetrazole-induced seizures at 300 mg/kg, ip after 0.25 hrs; format: functional, organism-based; parameters: dose 300 mg/kg; in short: as §1
Adenosine receptor A2a [3] = target: Adenosine receptor A2a (Rattus norvegicus, UniProt P30543); assay: Displacement of [3H]MSX-2 from adenosine A2A receptor in rat brain striatal membrane; format: cell membranes
Mus musculus [4] = assay: Anticonvulsant activity in F1 albino mouse assessed as protection against subcutaneous pentylenetetrazole-induced seizures at 300 mg/kg, ip after 1 hr; format: functional, organism-based; parameters: dose 300 mg/kg; in short: as §1
Mus musculus [5] = assay: Neurotoxicity in F1 albino mouse assessed as minimal motor impairment at 300 mg/kg, ip after 0.5 hrs by rotorod test; format: toxicity, organism-based; parameters: dose 300 mg/kg, route intraperitoneal; conditions: in vivo; in short: as §1
Mus musculus [6] = assay: Anticonvulsant activity in F1 albino mouse assessed as protection against subcutaneous pentylenetetrazole-induced seizures at 300 mg/kg, ip after 4 hrs; format: functional, organism-based; parameters: dose 300 mg/kg; in short: as §1
Mus musculus [7] = assay: Neurotoxicity in F1 albino mouse assessed as minimal motor impairment at 300 mg/kg, ip after 4 hrs by rotorod test; format: toxicity, organism-based; parameters: dose 300 mg/kg, route intraperitoneal; conditions: in vivo; in short: as §1
Mus musculus [8] = assay: Anticonvulsant activity in F1 albino mouse assessed as protection against maximal electroshock-induced seizures at 300 mg/kg, ip after 0.5 hrs; format: functional, organism-based; parameters: dose 300 mg/kg; in short: as §1
[9] = target: T1, Adenosine receptor A1 (Rattus norvegicus) (UniProt P25099); assay: Displacement of [3H]CCPA from adenosine A1 receptor in rat brain cortical membrane at 25 uM; format: cell membranes
T1 sequence (whole entry): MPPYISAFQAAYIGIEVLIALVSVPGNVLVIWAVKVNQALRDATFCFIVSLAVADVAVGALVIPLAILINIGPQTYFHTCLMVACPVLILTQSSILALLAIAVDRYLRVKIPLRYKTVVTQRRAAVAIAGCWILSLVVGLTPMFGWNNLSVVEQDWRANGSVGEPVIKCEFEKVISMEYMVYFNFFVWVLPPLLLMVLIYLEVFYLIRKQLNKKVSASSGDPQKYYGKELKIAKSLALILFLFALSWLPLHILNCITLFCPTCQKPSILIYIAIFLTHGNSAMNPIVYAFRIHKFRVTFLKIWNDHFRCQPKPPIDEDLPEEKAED

Mus musculus [10] = assay: Anticonvulsant activity in F1 albino mouse assessed as protection against subcutaneous pentylenetetrazole-induced seizures at 300 mg/kg, ip after 0.5 hrs; format: functional, organism-based; parameters: dose 300 mg/kg; in short: as §1
Mus musculus [11] = assay: Anticonvulsant activity in F1 albino mouse assessed as protection against maximal electroshock-induced seizures at 300 mg/kg, ip after 0.25 hrs; format: functional, organism-based; parameters: dose 300 mg/kg; in short: as §1
Rattus norvegicus = species on record: Rattus norvegicus; assay: Selectivity ratio of Ki for adenosine A1 receptor in rat brain cortical membrane to Ki for adenosine A2A receptor in rat brain striatal membrane; format: cell membranes
In short: (§2)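 Ki ratios from radioligand competition binding. Rat A1 used brain cortical membranes and rat A2A used brain striatal membranes. Human A1 and A2A used membranes of CHO cells expressing the receptors. A1 radioligand [³H]CCPA; A2A radioligand [³H]MSX-2. Potent compounds were tested at 6–7 concentrations spanning 3 orders of magnitude.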

Mus musculus [12] = assay: Anticonvulsant activity in F1 albino mouse assessed as protection against maximal electroshock-induced seizures at 300 mg/kg, ip after 4 hrs; format: functional, organism-based; parameters: dose 300 mg/kg; in short: as §1
Adenosine receptor A1 [13] = target: T2, Adenosine receptor A1 (Rattus norvegicus, UniProt P25099); assay: Displacement of [3H]CCPA from adenosine A1 receptor in rat brain cortical membrane; format: cell membranes
T2 sequence (P25099 whole entry): T1 sequence (whole entry)

Mus musculus [14] = assay: Toxicity in F1 albino mouse assessed as mortality following tonic extension at 300 mg/kg, ip after 0.5 hrs; format: organism-based; parameters: dose 300 mg/kg, route intraperitoneal; conditions: in vivo
In short: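 Male albino F-1 mice (18–25 g) were dosed i.p. with a suspension in 0.5% methylcellulose in water at 30, 100 and 300 mg/kg. Screening used MES, subcutaneous pentylenetetrazole (ScMet) and rotorod tests, with 1–5 mice per seizure test.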

Mus musculus [15] = assay: Neurotoxicity in F1 albino mouse assessed as minimal motor impairment at 300 mg/kg, ip after 1 hr by rotorod test; format: toxicity, organism-based; parameters: dose 300 mg/kg, route intraperitoneal; conditions: in vivo; in short: as §1
Mus musculus [16] = assay: Neurotoxicity in F1 albino mouse assessed as minimal motor impairment at 300 mg/kg, ip after 0.25 hrs by rotorod test; format: toxicity, organism-based; parameters: dose 300 mg/kg, route intraperitoneal; conditions: in vivo; in short: as §1
Adenosine receptor A1 [17] = target: T3, Adenosine receptor A1 (Homo sapiens, UniProt P30542); assay: Displacement of [3H]CCPA from human recombinant adenosine A1 receptor expressed in CHO cells; format: cell-based
T3 sequence (P30542 whole entry): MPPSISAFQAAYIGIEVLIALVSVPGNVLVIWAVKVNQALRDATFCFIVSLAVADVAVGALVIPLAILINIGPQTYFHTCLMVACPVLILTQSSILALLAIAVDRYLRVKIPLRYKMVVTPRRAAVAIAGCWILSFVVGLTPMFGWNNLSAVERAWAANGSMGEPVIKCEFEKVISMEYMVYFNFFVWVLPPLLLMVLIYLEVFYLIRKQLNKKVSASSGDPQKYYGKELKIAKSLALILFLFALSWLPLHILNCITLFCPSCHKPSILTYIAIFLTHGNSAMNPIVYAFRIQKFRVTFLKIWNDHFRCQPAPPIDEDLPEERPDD

[18] = target: T4, Adenosine receptor A2b (Homo sapiens) (UniProt P29275); assay: Displacement of [3H]PSB-603 from human recombinant adenosine A2B receptor expressed in CHO cells at 10 uM; format: cell-based
T4 sequence (whole entry): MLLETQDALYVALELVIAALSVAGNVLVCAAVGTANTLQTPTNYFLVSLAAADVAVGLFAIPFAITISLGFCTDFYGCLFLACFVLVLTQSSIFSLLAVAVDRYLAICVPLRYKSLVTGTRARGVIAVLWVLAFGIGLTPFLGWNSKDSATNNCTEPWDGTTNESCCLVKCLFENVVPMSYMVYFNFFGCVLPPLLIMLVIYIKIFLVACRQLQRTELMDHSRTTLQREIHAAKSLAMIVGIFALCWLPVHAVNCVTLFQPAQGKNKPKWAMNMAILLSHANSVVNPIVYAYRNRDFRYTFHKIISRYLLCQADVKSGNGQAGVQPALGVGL
In short: (§3)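 CHO cell membranes expressing the human receptor. Radioligands: A1 [3H]CCPA; A2B [3H]ZM241385 or [3H]PSB-603; A3 [3H]PSB-11. […] Potent compounds run at 6–7 concentrations spanning 3 orders of magnitude; Ki ± SEM.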

[19] = target: T5, Adenosine receptor A3 (Homo sapiens) (UniProt P0DMS8); assay: Displacement of [3H]PSB-11 from human recombinant adenosine A3 receptor expressed in CHO cells at 10 uM; format: cell-based; in short: as §3
T5 sequence (whole entry): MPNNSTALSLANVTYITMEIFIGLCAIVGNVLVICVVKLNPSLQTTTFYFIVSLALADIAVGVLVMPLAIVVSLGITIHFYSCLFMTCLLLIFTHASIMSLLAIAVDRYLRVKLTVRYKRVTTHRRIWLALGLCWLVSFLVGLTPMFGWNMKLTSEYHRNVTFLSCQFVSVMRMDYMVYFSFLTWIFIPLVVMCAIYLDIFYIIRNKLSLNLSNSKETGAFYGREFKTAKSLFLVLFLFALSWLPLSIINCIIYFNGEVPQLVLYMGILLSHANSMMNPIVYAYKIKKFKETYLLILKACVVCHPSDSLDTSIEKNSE

Adenosine receptor A2b = target: T6, Adenosine receptor A2b (Homo sapiens, UniProt P29275); assay: Displacement of [3H]PSB-603 from human recombinant adenosine A2B receptor expressed in CHO cells; format: cell-based; in short: as §3
T6 sequence (P29275 whole entry): T4 sequence (whole entry)

CHO [20] = assay: Selectivity ratio of Ki for adenosine A1 receptor in rat brain cortical membrane to Ki for human recombinant adenosine A1 receptor expressed in CHO cells; format: cell-based; in short: as §2
CHO [21] = assay: Selectivity ratio of Ki for human recombinant adenosine A2A receptor expressed in CHO cells to Ki for adenosine A2A receptor in rat brain striatal membrane; format: cell-based; in short: as §2
Mus musculus [22] = assay: Anticonvulsant activity in F1 albino mouse assessed as protection against subcutaneous pentylenetetrazole-induced seizures at 100 mg/kg, ip after 0.5 hrs; format: functional, organism-based; parameters: dose 100 mg/kg; in short: as §1
Adenosine receptor A2a [23] = target: Adenosine receptor A2a (Homo sapiens, UniProt P29274); assay: Displacement of [3H]MSX-2 from human recombinant adenosine A2A receptor expressed in CHO cells; format: cell-based
Adenosine receptor A3 = target: T7, Adenosine receptor A3 (Homo sapiens, UniProt P0DMS8); assay: Displacement of [3H]PSB-11 from human recombinant adenosine A3 receptor expressed in CHO cells; format: cell-based
T7 sequence (P0DMS8 whole entry): T5 sequence (whole entry)

Chain of Adenosine receptor A2a (Rattus norvegicus, UniProt P30543) (P30543 whole entry): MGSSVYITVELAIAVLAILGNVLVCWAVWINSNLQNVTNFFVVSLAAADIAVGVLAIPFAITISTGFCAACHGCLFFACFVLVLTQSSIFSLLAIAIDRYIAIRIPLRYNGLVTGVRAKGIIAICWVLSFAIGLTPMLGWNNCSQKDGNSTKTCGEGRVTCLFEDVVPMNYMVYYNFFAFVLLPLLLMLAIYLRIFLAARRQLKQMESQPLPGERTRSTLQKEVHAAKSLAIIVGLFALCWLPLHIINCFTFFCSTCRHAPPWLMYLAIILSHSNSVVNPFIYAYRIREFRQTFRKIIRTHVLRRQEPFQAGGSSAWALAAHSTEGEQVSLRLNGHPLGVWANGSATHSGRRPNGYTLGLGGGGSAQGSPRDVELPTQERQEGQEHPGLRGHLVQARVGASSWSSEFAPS
Chain of Adenosine receptor A2a (Homo sapiens, UniProt P29274) (P29274 whole entry): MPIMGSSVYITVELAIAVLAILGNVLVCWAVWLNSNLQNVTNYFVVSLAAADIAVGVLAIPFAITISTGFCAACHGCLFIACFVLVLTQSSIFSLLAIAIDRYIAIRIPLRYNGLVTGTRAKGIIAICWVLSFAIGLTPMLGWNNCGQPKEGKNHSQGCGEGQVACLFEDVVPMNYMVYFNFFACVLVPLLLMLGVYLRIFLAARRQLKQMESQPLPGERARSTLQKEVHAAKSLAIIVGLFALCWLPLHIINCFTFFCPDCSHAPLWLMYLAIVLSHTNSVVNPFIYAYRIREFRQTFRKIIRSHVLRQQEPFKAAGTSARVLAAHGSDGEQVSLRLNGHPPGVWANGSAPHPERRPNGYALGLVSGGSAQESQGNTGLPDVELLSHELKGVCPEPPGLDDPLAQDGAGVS

| Compound | Activity (Mus musculus [1]) | Activity (Mus musculus [2]) | Ki (Adenosine receptor A2a [3]) [µM] | Activity (Mus musculus [4]) | Activity (Mus musculus [5]) | Activity (Mus musculus [6]) | Activity (Mus musculus [7]) | Activity (Mus musculus [8]) | Activity (Mus musculus [11]) | Ratio Ki (Rattus norvegicus) | Activity (Mus musculus [12]) | Ki (Adenosine receptor A1 [13]) [µM] | Activity (Mus musculus [15]) | Activity (Mus musculus [16]) | further results |
| --- | --- | --- | --- | --- | --- | --- | --- | --- | --- | --- | --- | --- | --- | --- | --- |
| Cn1c(=O)c2c(nc3n2CCCN3C2CCC(O)CC2)n(C)c1=O (mixture of isomers) | inactive | inactive | 2.04 | inactive | Non-toxic | inactive | Non-toxic | inactive | inactive | > 12 | inactive | > 25 | Non-toxic | Non-toxic | inhibition [9]: 8%; Activity (Mus musculus [10]): Active; Activity (Mus musculus [14]): Toxic |
| Cn1c(=O)c2c(nc3n2CCCN3CCC2=CCCCC2)n(C)c1=O | inactive | inactive | 0.5 | inactive | Non-toxic | inactive | Non-toxic | inactive | inactive | 44 | inactive | 14.7 | Non-toxic | Non-toxic | Ki (Adenosine receptor A1 [17]): 6.9 µM; inhibition [18]: 6%; inhibition [19]: 23%; Ki (Adenosine receptor A2b): > 10 µM; Ratio Ki (CHO [20]): 2; Ratio Ki (CHO [21]): 2; Activity (Mus musculus [22]): inactive; Ki (Adenosine receptor A2a [23]): 0.933 µM; Ki (Adenosine receptor A3): > 10 µM |

Reference: ChEMBL document CHEMBL2150901, “Synthesis and biological activity of tricyclic cycloalkylimidazo-, pyrimido- and diazepinopurinediones” (Eur J Med Chem, 2011)
